SIRT5 block = inhibitors of human sirtuin-5 desuccinylase. AID 652115. 1.1% of 330,000 active. Purified SirT5, succinyl-peptide AMC, trypsin-coupled fluorescence. inhibition, % at 15 µM. Q9NXA8; in the data active = inhibition above about 15%
FGF22 binding = FGF22 (human) thermal shift binding; Q9HCT0; recombinant FGF22 thermal shift, SYPRO orange fluorescence; percent of sucrose octasulfate shift, DMSO zero; activity (Tm shift, normalised), % at 9.99 µM; 1.5% of 340,000 active; AID 651658;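 active = mean Tm shift, scaled 0 neutral to 100 positive control, at about 1.3% or above, every replicate too, limit read from the data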
NSD2 inh = NSD2 (human) methyltransferase inhibition. O96028. NSD2 peptide methylation, AlphaScreen, 120 min. inhibition, % at 12.5 µM. 0.54% of 310,000 active. AID 743445; in the data active = inhibition above about 50%
UCH37 DUB inh = inhibitors of human deubiquitinating enzyme UCH37. Q9Y5K5. purified proteasome/UCH37, Ub-AMC cleavage fluorescence. inhibition, % (concentration not given with the values). 0.33% of 330,000 active. AID 588478;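 active = mean inhibition over replicate wells above about 20%, limit read from the data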;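 also: 0% = compound-free wells with enzyme and 100% = wells lacking proteasome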
Target sequence (Q9Y5K5 whole entry, looked up): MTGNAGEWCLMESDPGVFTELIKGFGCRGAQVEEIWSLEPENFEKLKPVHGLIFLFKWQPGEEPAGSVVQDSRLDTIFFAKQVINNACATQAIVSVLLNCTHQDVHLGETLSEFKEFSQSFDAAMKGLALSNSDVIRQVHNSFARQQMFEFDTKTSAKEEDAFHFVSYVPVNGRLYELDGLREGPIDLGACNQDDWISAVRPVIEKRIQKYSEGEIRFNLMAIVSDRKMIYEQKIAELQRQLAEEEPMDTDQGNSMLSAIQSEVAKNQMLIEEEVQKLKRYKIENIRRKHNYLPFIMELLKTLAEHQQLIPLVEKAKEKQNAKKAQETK
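Material: human UCH37 enzyme supplied as purified proteasome complex. Measure: % inhibition of Ub-AMC cleavage fluorescence. Medium: pH 7.4 Tris-HCl (50 mM) with ovalbumin, ATP-MgCl2, DTT. Times: 30 min preincubation with enzyme, 25 min cleavage at room temperature. Detection: AMC fluorescence intensity at 355/460 nm.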
Casp6 inh = blocks human caspase-6 cleavage activity; purified caspase-6, Z-VEID-R110 cleavage fluorescence; inhibition, % at 12.5 µM; 0.53% of 350,000 active; AID 686996;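 active = mean inhibition across replicates at least about 35%, with every replicate also reaching that limit, limit read from the data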;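 also: 0% = median of neutral control wells and 100% = no fluorescence left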
* marks the source's active call; other numbers are inactive results; . = no result shown. Rows were chosen to be rich in hits. Some 2.6% of all compounds tested hit in one or more screens of this group.

SMILES | SIRT5 block | FGF22 binding | NSD2 inh | UCH37 DUB inh | Casp6 inh
O=C(O)c1cc(-c2ccc(/C=C3\NC(=O)N(c4ccc(Cl)cc4)C3=O)o2)ccc1Cl | 20* | . | 33 | -25 | 40*
CO[C@H]1CN(C)C(=O)c2ccc(NS(C)(=O)=O)cc2OC[C@H](C)N(C(=O)NC(C)C)C[C@@H]1C | 1 | 0 | . | . | -1
Nc1ccc(C(=O)n2c3ccccc3c3ccccc32)cc1 | . | . | -1 | 28* | .
CC(=O)Nc1cccc(C(C)=NNc2nc3ccccc3s2)c1 | . | . | . | 7 | .
C[C@H]1CN([C@@H](C)CO)C(=O)c2cccc(NC(=O)c3ccc(-c4nccs4)cc3)c2O[C@H]1CN(C)S(C)(=O)=O | 17* | 0 | . | . | -1
COc1ccc(NC(=O)N(C)C[C@@H]2Oc3ccc(NC(=O)Nc4ccc5c(c4)OCO5)cc3CC(=O)N([C@H](C)CO)C[C@H]2C)cc1 | . | 0 | . | . | .
Cc1cc(NC(=S)NC(=O)CC(C)C)ccc1Br | -3 | 35* | -4 | 1 | 2
C=CC1=C(C(=O)O)N2C(=O)C(NC(=O)Cc3ccccc3)C2SC1 (stereo not given) | . | . | 2 | 1 | 96*
C/C(=N/Nc1ccc(C(=O)O)cc1)c1ccc2c(c1)Nc1ccccc1S2 | 24* | 0 | 1 | -52 | 12
Cc1ccc(NC(=S)N(Cc2ccc(Br)cc2)Cc2ccc(C(=O)O)cc2)cc1C | 1 | 43* | 2 | 4 | 8
O=C(CC1CC1)N1[C@H](CO)[C@H]2c3ccccc3N(S(=O)(=O)c3ccccc3)C[C@H]21 | -1 | 0 | . | . | 1
CC(C)CC#Cc1ccc([C@@H]2[C@H]3CN(C(=O)Nc4ccccc4)CCCCN3[C@H]2CO)cc1 | 16* | -1 | . | . | 1
CNC(=O)C[C@@H]1CC[C@H]2[C@H](COc3ccc(NC(=O)Nc4ccc(C)cc4)cc3C(=O)N2C)O1 | -2 | 0 | . | . | 0
Cc1cc(C)n(C(=O)CN2C(=O)c3ccccc3C2=O)n1 | 11 | 0 | 3 | 5 | 2
COCCCNC(=O)c1ccc(CN2CCc3ccccc3C2)cc1 | 23* | 0 | 3 | 0 | -4
Cc1ccc(-c2nc(Nc3cccc(C)c3)sc2CC(=O)O)cc1 | 0 | 0 | . | 2 | 0
Cc1ccc(S(=O)(=O)N2CCN(C(=O)/C=C/c3ccco3)CC2)cc1 | -2 | 0 | -4 | 3 | 9
CC(C)NC(=O)Nc1cccc2c1O[C@H](CN(C)Cc1ccc(C(=O)O)cc1)[C@H](C)CN([C@@H](C)CO)C2=O | -4 | 0 | . | . | 1
O=C(N/N=C/C=C/c1ccco1)c1cnccn1 | . | 0 | -3 | . | 22
C/C=C/C=C/C(=O)Nc1nccs1 | -1 | 0 | 10 | 1 | 7
O=C1CCN(CCCN2CCC(=O)NC2=S)C(=S)N1 | . | 44* | 2 | . | 3
O=C(CC1CC1)N1[C@@H](CO)[C@@H]2c3ccccc3N(S(=O)(=O)c3ccc(F)cc3)C[C@@H]21 | 25* | 1 | . | . | 1
CN(C(=O)C1Cc2c(-c3ccc(Cl)cc3)ccnc2O1)c1ccccc1 (stereo not given) | -2 | 25* | 0 | . | 3
Cc1ccc(C(=O)Nc2cccc(C(F)(F)F)c2)cc1NC(=O)c1c[nH]c2cc(C(F)(F)F)ccc2c1=O | -4 | 44* | . | 3 | 0
O=C(O)COc1ccccc1/C=N/NC(=O)CSc1nnc(SCc2ccc(Cl)cc2)s1 | -3 | 0 | 3 | . | 23
SMILES | SIRT5 block | FGF22 binding | NSD2 inh | UCH37 DUB inh | Casp6 inh
CN(N=Cc1ccccc1Cl)c1ncc(Cl)cc1C(F)(F)F | . | . | . | 7 | .
CCN1CCN(C(=O)c2ccc(C(F)(F)F)cc2)CC1 | 20* | 0 | 0 | 2 | 1
CCc1ccc(C(=O)NNC(=S)Nc2ccc(S(N)(=O)=O)cc2)s1 | 3 | 1.8* | 7 | . | 2
Nc1ccc(C(=O)NN2C(=O)[C@H](Cl)C2c2ccc(Cl)cc2)cc1 (stereo not given in full) | -4 | 1.6* | 1 | . | 0
Cc1ccccc1OCC(=O)Nc1ccccc1-c1ccccc1NC(=O)COc1ccccc1C | . | . | 20 | 1 | .
Cc1noc(C)c1NC(=O)Nc1ccc2c(c1)CC(=O)N([C@@H](C)CO)C[C@H](C)[C@H](CN(C)C(=O)Nc1ccc(C(F)(F)F)cc1)O2 | 3 | 0 | . | . | 0
O=C1N/C(=N/O)S/C1=C/c1cccc([N+](=O)[O-])c1 | -1 | 44* | 6 | 5 | 2
COc1ccc2c(CC(=O)NC3CCCc4ccccc43)coc2c1 (stereo not given) | . | . | 2 | 0 | .
Cc1nn(-c2ccccc2)c(N2CCCC2)c1C=NO | . | . | . | 2 | .

High-throughput results from PubChem BioAssay.
